Rows were chosen to be rich in hits. Some 9.4% of all compounds tested hit in one or more screens of this group.
Mdm2-MdmX inh = disrupts the human Mdm2-MdmX interaction | O15151+Q00987 | SaOS-2 split-luciferase Mdm2/MdmX complementation, luminescence | inhibition, % at 8 µM | 330,000 tested, 3% active;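 active = inhibition of at least 50% at 8 µM in the primary screen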
Target sequence (O15151 whole entry, looked up): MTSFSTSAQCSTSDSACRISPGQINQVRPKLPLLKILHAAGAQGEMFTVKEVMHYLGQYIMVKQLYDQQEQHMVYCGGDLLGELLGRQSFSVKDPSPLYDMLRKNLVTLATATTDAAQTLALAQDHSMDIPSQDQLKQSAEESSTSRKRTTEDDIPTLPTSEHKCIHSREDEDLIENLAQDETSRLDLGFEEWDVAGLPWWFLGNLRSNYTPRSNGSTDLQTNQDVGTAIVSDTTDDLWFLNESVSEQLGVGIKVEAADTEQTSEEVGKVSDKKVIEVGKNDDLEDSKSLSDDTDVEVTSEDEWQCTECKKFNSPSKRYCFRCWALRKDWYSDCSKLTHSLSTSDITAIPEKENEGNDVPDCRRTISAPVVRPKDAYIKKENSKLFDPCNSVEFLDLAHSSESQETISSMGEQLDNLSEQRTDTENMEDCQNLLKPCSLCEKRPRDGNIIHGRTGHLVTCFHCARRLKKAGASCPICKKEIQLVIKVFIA
Target sequence (Q00987 whole entry, looked up): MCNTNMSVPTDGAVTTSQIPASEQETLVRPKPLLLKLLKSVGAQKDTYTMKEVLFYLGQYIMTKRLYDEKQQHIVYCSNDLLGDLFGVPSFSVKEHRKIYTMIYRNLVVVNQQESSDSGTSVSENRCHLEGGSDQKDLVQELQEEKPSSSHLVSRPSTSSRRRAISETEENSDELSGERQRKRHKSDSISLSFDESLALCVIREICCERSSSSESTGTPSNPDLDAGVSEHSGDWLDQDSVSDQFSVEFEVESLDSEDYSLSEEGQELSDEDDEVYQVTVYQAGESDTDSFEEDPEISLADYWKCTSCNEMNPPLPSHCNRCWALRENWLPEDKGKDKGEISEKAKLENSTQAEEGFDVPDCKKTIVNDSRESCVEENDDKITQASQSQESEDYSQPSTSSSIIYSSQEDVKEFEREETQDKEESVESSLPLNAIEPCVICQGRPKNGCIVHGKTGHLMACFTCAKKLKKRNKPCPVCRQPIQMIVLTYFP
CSC inhib = cancer stem cell inhibition; cancer stem cell-like cells viability, luminescence; inhibition, % at 7.5 µM; 300,000 tested, 1.1% active; AID 2717; in the data active = inhibition above about 75%; tested in HMLE shEcad cells
Beta apoptosis = blocks beta cell apoptosis; INS-1E cytokine-induced death, ATP luminescence, 48 h; percent of positive-control rescue, neutral wells zero; protection from apoptosis, % (no concentration beside the values); 300,000 tested, 0.8% active; AID 435005;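 active = Every replicate reaches about 75%, or at least half do and their mean reaches it too, limit read from the data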;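 also: higher means more ATP so stronger rescue from cytokine killing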
T cruzi inh = blocks replication of Trypanosoma cruzi; T. cruzi beta-gal in NIH3T3, luminescence, 90 h; inhibition, % (no concentration beside the values); 300,000 tested, 1.4% active; AID 1885;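 active = mean inhibition across valid replicates above about 55%, limit read from the data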;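 also: signal also drops with host cell toxicity which is not excluded here; higher percent means less beta-gal luminescence so fewer parasites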
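Assay system: NIH/3T3 fibroblasts plus reporter T. cruzi. Amount: NIH/3T3 cells, 5,000 per well. Buffer or medium: DMEM, 2% fetal bovine serum. Doses: compound pinned at 50 nL/well, DMSO. Schedule: ≥90 h infection period, 3 h prior cell attachment. Signal: luminescent β-galactosidase signal after 60 min lysis. Read-out: parasite load inhibition, %.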
Lmaj promast = reduces viability of Leishmania major promastigotes; resazurin fluorescence viability; inhibition, % at 10 µM; 200,000 tested, 9% active; AID 1063; in the data active = inhibition above about 50%;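 also: promastigotes grown with compound for 44 hours at 28 °C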
SKKanGAS inh = blocks kanamycin growth of S. pyogenes SKKanGAS strain. BacTiter-Glo, 6 h. inhibition, % at 7.5 µM. 300,000 tested, 1.3% active. AID 1662;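 active = mean replicate score, as percent of positive control median, at least 50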;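 also: strain carries kanamycin resistance gene driven by streptokinase promoter and grows in 40 µg/ml kanamycin; loss of luminescence reflects streptokinase promoter inhibition or plain growth inhibition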
Of the large screens only hits and unclear results are named; the others gave an inactive call.

Cc1ccc(C)c(N(CC(=O)N/N=C/c2ccc(-c3ccc([N+](=O)[O-])cc3)o2)S(=O)(=O)c2ccccc2)c1	T cruzi inh 72
N#Cc1c(-c2ccccc2Cl)noc1/C=C/Nc1ccc(C(=O)O)cc1	none
COc1ccccc1NC(=O)/C=C1\SCC(=O)N1C	T cruzi inh 70.8, Lmaj promast 100.1
CCOc1cccc(C2C(C(=O)c3ccc(C)o3)=C(O)C(=O)N2CCCn2ccnc2)c1 (stereo unspecified)	none (no result: Beta apoptosis, Lmaj promast)
COC(=O)Cc1c(C(=O)OC)nnn1-c1ccc(OC(F)(F)F)cc1	none
Cc1cc(C)n(Cc2ccc(Cl)cc2Cl)c(=O)c1S(=O)(=O)c1ccccc1	SKKanGAS inh 57 (no result: Beta apoptosis)
NNc1nc(-c2ccccc2)cc(-c2ccccc2O)n1	Beta apoptosis 79, Lmaj promast 89
O=C(c1ccco1)N1CCN(C(=O)c2cnn3c(C(F)(F)F)cc(-c4cccs4)nc23)CC1	none
O=[N+]([O-])c1nn(-c2ccccc2)n(O)c1=NC1CCN(Cc2ccccc2)CC1	T cruzi inh 77
O=C(Nc1cccc(-c2csc(Nc3ccc(Cl)cc3)n2)c1)c1ccccc1	SKKanGAS inh 91 (no result: Lmaj promast)
CC(=O)Nc1ccc(-c2csc(Nc3cccc(C)n3)n2)cc1	Lmaj promast 79 (no result: Mdm2-MdmX inh, CSC inhib, Beta apoptosis)
Cc1noc(C)c1COc1ccc(C(=O)Nc2ncccc2O)cc1	none (no result: Beta apoptosis, Lmaj promast)
CN(C)CCNCCCOc1ccccc1-c1ccccc1	Lmaj promast 98.1
COCCNC(=S)N(CCc1c(C)[nH]c2ccc(C)cc12)Cc1cc(OC)c(OC)c(OC)c1	Lmaj promast 53
COc1ccc(COc2cccc3ccc(C)nc23)cc1F	none (no result: Lmaj promast)
CCN1CCN(c2ncc3c(n2)CC(c2cc(OC)c(OC)c(OC)c2)CC3=O)CC1 (stereo unspecified)	Lmaj promast 100 (no result: Mdm2-MdmX inh)
C[C@@H]1CC[C@@]2(O[C@@H](CCO)C[C@H](O)[C@H]2O)O1	none (no result: Lmaj promast)
CCOC(=O)N1CCN(S(=O)(=O)CCNC(=O)c2ccc(F)cc2)CC1	none (no result: CSC inhib, Lmaj promast)
Cc1ccc(CN2CCc3c(OCC(=O)Nc4cccc(C)c4C)cccc3C2=O)cc1	Lmaj promast 97
CCN1CCN(C(=O)c2cnn3c(C(F)F)cc(-c4ccc(C)cc4)nc23)CC1	Lmaj promast 98.3
C=CCNCCOCCOc1ccccc1-c1ccccc1	Lmaj promast 95.3
CC(=O)c1ccc(C(=O)N2CCCC(N3CCN(c4ccc(F)cc4)CC3)C2)s1 (stereo unspecified)	none (no result: Lmaj promast)
O=C1CC(/C=C/c2cccnc2)=Nc2ccccc2N1	Lmaj promast 64.9
Cc1csc(NC(=O)Nc2ccc(Cl)cc2)n1	none
CCOc1ccc(C(=O)Nc2ncccc2Cl)cc1	none
CCOC(=O)C1(Cc2ccccc2Cl)CCN(C(=O)CN2CCOC2=O)CC1	none
Cc1cc(OCCOc2cccc3cccnc23)cc(C)c1Cl	none
COC(=O)c1ccc(NC(=O)C(=O)N2CCN(C(=S)Nc3ccc(OC)cc3)CC2)cc1	none (no result: Beta apoptosis)
CC(C)(C)c1cc(CP(=O)(c2ccccc2)c2ccccc2)cc(C(C)(C)C)c1O	none (no result: Lmaj promast)
CCOC(=O)C1(Cc2cccc(OC)c2)CCN(Cc2cnc(N)nc2)CC1	none
c1ccc(CCc2ccncc2)cc1	T cruzi inh 56 (no result: Lmaj promast)
CCOC(=O)N1CCN(C2OC(=O)c3ccccc32)CC1 (stereo unspecified)	none
O=C(NCc1ccccc1)c1ccc(C2SCC(=O)N2Cc2ccccc2)cc1 (stereo unspecified)	Lmaj promast 97
CCOC(=O)Cc1csc(NC(=S)NC(=O)CC(C)C)n1	Lmaj promast 53.5
COC(=O)c1c(-c2ccccc2)csc1NC1=NS(=O)(=O)c2ccccc21	Lmaj promast 89
Fc1cc(F)c2nc(N3CCCC3)sc2c1	none
Oc1cccc(C(O)CNCc2ccc(OCc3ccc(Cl)cc3Cl)cc2)c1 (stereo unspecified)	CSC inhib 78, Lmaj promast 97

From PubChem
